Consider two molecules from ChEMBL document CHEMBL1147097, “Trioxaquines are new antimalarial agents active on all erythrocytic forms, including gametocytes” (Antimicrob Agents Chemother, 2007).

The subject of data set [1] is Plasmodium vinckei petteri. Put plainly: Antimalarial activity against Plasmodium vinckei petteri infected subcutaneously dosed Swiss Albino mice (Mus musculus). Format: functional. The note with it: for ED50 / ED90: Plasmodium vinckei, sc. The gist of the method: (§1)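 Four-day suppressive test: groups of five female Swiss albino mice infected i.p. on day 0 with 2 × 10^7 parasitized red cells, then dosed once daily for 4 days (i.p., p.o. or s.c.; DMSO vehicle, chloroquine in 0.9% NaCl). Parasitemia read on day 4 vs untreated controls; ED50/ED90 as % growth inhibition; CD50/CD90 = cure (no parasites at 60 days).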

In data set [2] the test system is Plasmodium vinckei petteri. Briefly: Antimalarial activity against Plasmodium vinckei petteri infected orally dosed Swiss Albino mice (Mus musculus). Format: functional. The note with it: for ED50 / ED90: Plasmodium vinckei, po. The gist of the method: as §1
Data set [3] concerns Mus musculus. Briefly: Toxicity against Swiss mouse at 100 mg/kg, po after 4 days. Also noted: dose 100 mg/kg, route oral. Format: organism-based. Particulars: in vivo, 96 h. A digest of the protocol: (§2)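 Healthy Swiss mice given 100, 200 or 400 mg/kg/day p.o. by gavage for four consecutive days; two to four mice per dose, two experiments. One mouse killed per dose on days 5, 30 and 60. Organs examined against NaCl- or DMSO-treated controls, with H&E sections of stomach.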

The subject of data set [4] is Plasmodium vinckei petteri. Put plainly: Antimalarial activity against Plasmodium vinckei petteri infected intraperitoneally dosed Swiss Albino mice (Mus musculus). The note with it: for ED50 / ED90: Plasmodium vinckei, ip; for ED50: read-out: ED50; for ED90: read-out: ED90. Format: functional. A digest of the protocol:
as §1

In data set [5] the test system is Mus musculus. Put plainly: Toxicity against Swiss mouse at 400 mg/kg, po after 4 days. Format: organism-based. On the set-up: dose 400 mg/kg, route oral. The note with it: in vivo, 96 h. The gist of the method: as §2
The test system of data set [6] is Mus musculus. Put plainly: Toxicity against Swiss mouse at 200 mg/kg, po after 4 days. Format: organism-based. On the set-up: dose 200 mg/kg, route oral. The note with it: in vivo, 96 h. The gist of the method:
as §2

In data set [7] the test system is Mus musculus. Briefly: Toxicity against Plasmodium vinckei petteri infected mice (Mus musculus) at 50 mg/kg, perorally after 4 days. Format: organism-based. On the set-up: dose 50 mg/kg, route oral. Particulars: in vivo, po, 96 h. A digest of the protocol:
(§3)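 Subacute toxicity: P. vinckei petteri-infected mice dosed on four consecutive days (day 0–3) at 10, 25 or 50 mg/kg/day p.o., i.p. or s.c. Five mice per dose and route.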

Data set [8] concerns Plasmodium falciparum. Put plainly: Antimalarial activity against chloroquine-sensitive Plasmodium falciparum F32. Format: functional, organism-based. The gist of the method:
(§4)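 Asexual P. falciparum grown in culture at 37°C under 5% CO2 and exposed to drug dilutions for 48 h. Growth inhibition measured by radioactive micromethod. IC50 read graphically from concentration vs % growth inhibition; mean of at least three independent experiments.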

Data set [9] concerns Plasmodium falciparum. Briefly: Antimalarial activity against chloroquine-resistant Plasmodium falciparum FcM29. Format: functional, organism-based. The gist of the method: as §4
Data set [10] relates to Mus musculus. Briefly: Toxicity against intraperitoneally dosed Swiss mouse. Format: organism-based. Particulars: in vivo, ip. The gist of the method:
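Acute toxicity: noninfected Swiss mice (two to five per dose) given a single i.p. injection. LD50 is the dose killing 50% of mice within 60 days.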

Data set [11] concerns Mus musculus. Briefly: Toxicity against Plasmodium vinckei petteri infected mice (Mus musculus) at 25 mg/kg, intraperitoneally after 4 days. Format: organism-based. Also noted: dose 25 mg/kg, route intraperitoneal. The note with it: in vivo, ip, 96 h. The gist of the method: as §3
The subject of data set [12] is Plasmodium falciparum. Put plainly: Antimalarial activity against chloroquine-resistant Plasmodium falciparum FcB1. Format: functional, organism-based. A digest of the protocol: as §4

Regarding `CC(C)C1=C[C@H]2OC3(CCC(NCCNc4ccnc5cc(Cl)ccc45)CC3)OO[C@@]2(C)CC1` (stereo partly drawn), the CD50 in data set [1] came to 5 mg/kg/day; in [2], 12 mg/kg/day; in data set [4] it was 5 mg/kg/day. The CD90 stood at 8 mg/kg/day in [1], 24 mg/kg/day in [2] and 8 mg/kg/day in [4]. Also, the ED50 (commonly the midpoint of the dose-response relation) in data set [1] turned out to be 1.5 mg/kg/day; in [2], 4 mg/kg/day; in data set [4], 0.7 mg/kg/day. Also, the results for the ED90 in data set [1], in data set [2] and in [4] were 9 mg/kg/day, 9 mg/kg/day and 8 mg/kg/day, respectively. The Activity entry in the data set with Mus musculus [3], in the data set on Mus musculus [5] and in the data set on Mus musculus [6] was “Non-toxic” each time.

With `CC(C)C1=C[C@H]2OC3(CCC(NCCNc4ccnc5cc(Cl)ccc45)CC3)OO[C@@]2(C)CC1.O=[N+]([O-])O` (stereo partly drawn), the CD50 stood at 3 mg/kg/day in data set [1], 24 mg/kg/day in [2] and 3 mg/kg/day in data set [4]. The CD90 in data set [1] turned out to be 8 mg/kg/day; in [2], 46 mg/kg/day; in [4], 9 mg/kg/day. Further, the ED50 in [1] was found to be 2 mg/kg/day; in data set [2] it was 16 mg/kg/day; in [4], 0.7 mg/kg/day. The ED90 came to 6 mg/kg/day in [1], 34 mg/kg/day in data set [2] and 8 mg/kg/day in [4]. Further, the Activity entry in the data set with Mus musculus [7] and in the data set on Mus musculus [11] was “Non-toxic” each time. Moreover, the results for the IC50 in the data set on Plasmodium falciparum [8], in the data set with Plasmodium falciparum [9] and with Plasmodium falciparum [12] were 25 nM, 16 nM and 21 nM, respectively. Further, the LD50 (commonly the dose expected to kill half of the subjects tested) in the data set with Mus musculus [10] is reported as 70 mg/kg/day.
